# Screens deposited in PubChem by Broad Institute.
# SIRT5 inh: SIRT5 desuccinylase inhibitors, primary screen, biochemical, fluorescence imaging, single point, set 5 | Purified SirT5, succinyl-peptide AMC, trypsin-coupled fluorescence | inhibition, % at 15 µM | 330,000 tested, 1.1% active; in the data active means inhibition above about 15%
# miR122 inh: miR-122 Renilla sensor signal increase in Huh7, primary screen, miR-122 inhibitor project, cell-based, single point, plate reader; Huh7 miR-122 Renilla luciferase sensor, 48 h; neutral wells = 0, positive control = 100; activation (reporter increase), % at 12.5 µM; 340,000 tested, 0.3% active; AID 602342, 2012;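 active means mean replicate activation score at least 90 and every replicate individually at or above 90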;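 further: higher luciferase means less miR-122 activity so hits act as miR-122 inhibitors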
# E-sel inducer: E-selectin induction in HUVECs, primary screen, imaging, HUVEC, immunofluorescence imaging, single point; normalized: neutral wells 0, TNF-alpha wells 100; activation, % at 7.58 µM; 260,000 tested, 0.37% active;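 active means mean E-selectin-positive cell signal at least 10% of the positive control, reached in at least 60% of replicates, without over 20% cell loss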
# Target sequence (P16581 whole entry, looked up): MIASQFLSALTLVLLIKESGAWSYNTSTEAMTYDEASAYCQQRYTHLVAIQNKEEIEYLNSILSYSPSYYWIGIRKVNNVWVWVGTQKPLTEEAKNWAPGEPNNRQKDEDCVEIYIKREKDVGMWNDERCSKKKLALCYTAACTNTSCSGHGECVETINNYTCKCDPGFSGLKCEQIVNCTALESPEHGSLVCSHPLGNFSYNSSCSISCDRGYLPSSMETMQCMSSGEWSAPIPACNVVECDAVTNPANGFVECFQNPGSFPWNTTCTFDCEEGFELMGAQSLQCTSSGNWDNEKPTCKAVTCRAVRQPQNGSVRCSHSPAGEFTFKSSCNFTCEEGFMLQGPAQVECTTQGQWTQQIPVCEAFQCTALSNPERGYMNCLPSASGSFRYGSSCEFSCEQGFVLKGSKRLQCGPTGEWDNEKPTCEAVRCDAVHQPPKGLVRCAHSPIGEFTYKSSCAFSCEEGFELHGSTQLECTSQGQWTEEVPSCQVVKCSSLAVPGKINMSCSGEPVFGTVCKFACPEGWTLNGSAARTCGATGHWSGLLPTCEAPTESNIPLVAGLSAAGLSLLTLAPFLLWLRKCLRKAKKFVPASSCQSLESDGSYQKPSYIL
#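 System: HUVEC / Compound: single concentration / Signal: immunofluorescence imaging / Read-out: percent E-selectin-positive cells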
# S100A4 inh HTS: inhibitors of S100A4-myosin IIA peptide binding, primary screen, biochemical, fluorescence polarization, TAMRA-MyoIIA peptide | inhibition, % at 10.7 µM | 360,000 tested, 0.14% active | Protein S100-A4 (Homo sapiens), P26447 | AID 652163, 2013;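 active means mean inhibition of at least 70% across replicates, with every replicate also reaching that level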
#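 Test system – S100A4 monomer (human) · Compound – single-point compound testing · Schedule – 5 min incubation before reading · Probe or stimulus – TAMRA-labelled myosin IIA heavy-chain peptide probe, 5 nM · Benchmarks – neutral control DMSO, positive control TFP · Medium – Calcium-containing HEPES buffer, pH 7.2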
# FGF22 binding: binders of human FGF22 protein, primary screen, FGF22 synaptogenesis inhibitor project, biophysical, thermal shift, single point; recombinant FGF22 thermal shift, SYPRO orange fluorescence; percent of sucrose octasulfate shift, DMSO zero; activity (Tm shift, normalised), % at 9.99 µM; Fibroblast growth factor 22 (Homo sapiens), Q9HCT0; 340,000 tested, 1.5% active; AID 651658, 2012;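 active means mean Tm shift, scaled 0 neutral to 100 positive control, at about 1.3% or above, every replicate too, limit read from the data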
# * = called active by the depositor; · = not tested or not shown; ! = not confirmed by another sample; [ ] = dose if it differs, or a comment. This is a sample that favours compounds with a hit; in the whole collection about 2.5% have one here.
SMILES,SIRT5 inh,miR122 inh,E-sel inducer,S100A4 inh HTS,FGF22 binding
CCCC(=O)N1CCC2(CC1)CN(C(=O)CN1CCOCC1)[C@H](CO)c1c2c2ccc(OC)cc2n1C,·,·,0.0,·,0.1
Cc1cccc(N2CCN(c3nc4ccc(Cl)cc4n4cnnc34)CC2)c1C,11.9,-1.4,152.4*,0.2,-0.1
C[C@@H]1CN([C@H](C)CO)C(=O)c2cc(NS(=O)(=O)c3cn(C)cn3)ccc2O[C@H]1CN(C)Cc1ccncc1,-0.7,-7.7[16.7 µM],92.4*,-0.6,-0.2
COc1ccc2c3c([nH]c2c1)[C@H](CO)N(Cc1ccc(Cl)cc1)CC31CN(Cc2ccccc2)C1,·,·,-0.4,·,·
CCCC#Cc1ccc2c(c1)O[C@H](CN(C)S(=O)(=O)c1cccc(OC)c1)[C@H](C)CN([C@H](C)CO)S2(=O)=O,17.3*!,56.8,-0.1,-5.1,0.8
Cc1cc(C([O-])=C(C(=S)Nc2ccccc2)[n+]2ccccc2)c(C)n1-c1ccccc1,·,·,0.6,-7.7,0.1
O=C(NCc1cn(-c2ccccc2)nc1-c1ccccc1)c1cc([N+](=O)[O-])cc([N+](=O)[O-])c1,·,2.6,·,·,·
O=C(NC1=NCCS1)c1ccc(Cl)c(S(=O)(=O)N2CCCCC2)c1,·,0.8,·,·,·
COc1ccc(C2C(C(C)=O)=C(O)C(=O)N2c2nccs2)c(OC)c1 (stereo not given),1.5,·,·,-3.5,45.5*
CCOCc1[nH]c(=S)[nH]c(=O)c1Cc1ccc(OCC)cc1,1.9,·,·,-5.8,43.3*
Cc1cc(C)n2nc(C(=O)OCC(=O)c3ccccc3)nc2n1,·,-3.8,0.0,-1.0,0.1
Cc1ccsc1C(=O)NNC(=O)CCN1CCN(c2ccccc2)CC1,18.8*,·,·,17.6,0.0
CN(C)c1ccc(/C=N/NC(=O)CCc2c[nH]c3ccccc23)cc1,-3.4,·,·,-5.1,43.9*
CCC(CC)=NNc1ccc([N+](=O)[O-])cc1[N+](=O)[O-],0.2,·,-0.2,3.7,43.2*
COc1ccc(S(=O)(=O)N(C)C[C@@H]2Oc3cc(-c4cccc(F)c4)ccc3S(=O)(=O)N([C@@H](C)CO)C[C@@H]2C)cc1,13.1,-17.2[16.7 µM],-0.3,3.2,-0.1
C[C@H]1CN([C@@H](C)CO)C(=O)c2cc(C#CC3CCCC3)cnc2O[C@@H]1CN(C)S(=O)(=O)c1cccc(F)c1,10.1,-19.7[16.7 µM],0.1,-8.1,-0.4
O=C(COC(=O)CC1CC2CCC1C2)Nc1ccc(F)cc1 (stereo not given),111.9*,·,0.6,0.2,0.1
CCOC(=O)C1CCN(C(=O)COc2ccc([N+](=O)[O-])cc2)CC1,8.6,·,-0.1,4.1,43.1*
O=C(C1CCCC1)N1C[C@@H]2[C@H](c3ccccc31)[C@@H](CO)N2C(=O)c1ccccc1F,6.7,20.0[16.7 µM],-0.1,115.0*,-0.3
COc1ccc2c3c(n(C)c2c1)[C@@H](CO)N(Cc1cc(F)ccc1F)CC31CCN(C(C)=O)CC1,0.8,·,-0.4,-13.0,-0.2
CCCCn1c(N)c(N(CC(C)C)C(=O)c2cccc(S(=O)(=O)N3CCCCC3)c2)c(=O)[nH]c1=O,3.8,-3.2,·,-5.0,-0.5
CC(=O)c1ccc(NC(=O)C2CCCN(C(=O)c3ccc(Cl)cc3)C2)cc1 (stereo not given),-4.0,-6.3,·,-4.3,0.4
Cc1ccc(S(=O)(=O)N2CCCCC2)cc1NC(=O)COc1ccccc1F,-3.2,3.2,0.2,2.2,43.2*
C[C@@H]1CN([C@@H](C)CO)S(=O)(=O)c2ccc(C#CC(C)(C)O)cc2O[C@H]1CN(C)Cc1ccc(F)cc1,17.8*,13.0[16.7 µM],0.6,-3.5,-0.5
COCC(C)n1c(SCC(=O)NNC(=O)c2ccccc2)nc2ccccc2c1=O (stereo not given),-5.7,-3.0,1.9,-5.8,-0.3
SMILES,SIRT5 inh,miR122 inh,E-sel inducer,S100A4 inh HTS,FGF22 binding
C[C@@H]1CCCCO[C@H](CN(C)S(=O)(=O)c2ccc(F)cc2)[C@@H](C)CN([C@@H](C)CO)C(=O)c2cc(NS(=O)(=O)c3ccc(Cl)cc3)ccc2O1,17.4*,16.6[16.7 µM],0.3,0.8,·
Cc1cccc(OCC(=O)N/N=C2/SCC(=O)N2Cc2ccco2)c1,-2.1,·,-0.3,-1.9,43.1*
COc1ccc(S(=O)(=O)N(C)C[C@@H]2OCCCC[C@@H](C)Oc3ccc(NS(=O)(=O)c4ccc(F)cc4)cc3C(=O)N([C@H](C)CO)C[C@H]2C)cc1,18.0*,-14.9[16.7 µM],1.0,-36.4,-0.4
Cc1noc(C)c1S(=O)(=O)Nc1ccc2c(c1)C(=O)N([C@H](C)CO)C[C@H](C)[C@@H](CN(C)Cc1ccc(Cl)c(Cl)c1)OCCCC[C@H](C)O2,15.5*,·,-0.2,-5.6,·
CC=Cc1ccc2n(c1=O)C[C@@H]1[C@@H](CO)[C@H](C(=O)NCc3cc(F)cc(F)c3)[C@H]2N1S(C)(=O)=O (mixture of isomers),-28.5,·,0.2,-9.1,-0.1
COc1ccc(NC(=O)N(C)C[C@@H]2Oc3ccc(NS(=O)(=O)c4ccc(Cl)cc4)cc3C(=O)N([C@H](C)CO)C[C@H]2C)cc1,1.9,1.1[16.7 µM],-29.5,-0.5,0.2
C[C@H]1CN([C@@H](C)CO)S(=O)(=O)c2ccc(-c3cccc(C(=O)N(C)C)c3)cc2O[C@@H]1CN(C)C,-3.3,8.2[16.7 µM],-0.1,11.5,0.2
CC(C)NC(=O)N(C)C[C@H]1OCCCC[C@H](C)Oc2ccc(N(C)C)cc2C(=O)N([C@H](C)CO)C[C@@H]1C,-1.0,5.1[16.7 µM],1.1,-11.2,-1.3
C/C(=N\NC(=O)CCc1c(C)n[nH]c1C)c1ccc([N+](=O)[O-])cc1,-2.6,·,-0.2,4.0,0.1
CC1(C)CC(=O)c2cc(C(=O)NNc3ccccc3)c(=O)n(-c3ccccc3)c2C1,21.5*,·,0.5,-14.0,-0.4
C[C@@H]1CN([C@H](C)CO)C(=O)c2cc(-c3cncnc3)cnc2O[C@H]1CN(C)C(=O)c1cccc(F)c1,-5.7,-6.4[16.7 µM],0.0,-34.3,·
C[C@@H]1CN([C@@H](C)CO)S(=O)(=O)c2ccc(C#CCN(C)C)cc2O[C@@H]1CN(C)Cc1cccnc1,-1.6,15.0[16.7 µM],0.7,-7.9,-0.2
COCCCNC(=O)CN(CCc1ccccc1)S(=O)(=O)c1ccc(C)cc1,-1.6,-1.5,·,-6.5,44.0*
O=C(O)c1cc(Nc2cc(Cl)c3nonc3c2[N+](=O)[O-])ccc1O,4.2,-9.7,0.1,2.8,1.8*
COc1cc(C#Cc2c(C=O)n(C)c3ccccc23)cc(OC)c1,32.0*,7.0,0.0,1.9,0.0
C[C@H](CO)N1C[C@H](C)[C@@H](CN(C)S(=O)(=O)c2ccccc2)Oc2ccc(NC(=O)Nc3ccc4c(c3)OCO4)cc2CC1=O,3.8,-6.5[16.7 µM],0.0,1.1,-0.8
COc1ccc(NC(=O)Nc2ccc3c(c2)C(=O)N([C@H](C)CO)C[C@@H](C)[C@H](CN(C)C(=O)NC2CCCCC2)OCCCC[C@H](C)O3)cc1,10.6,-14.1[16.7 µM],-0.2,0.8,14.7*
O=S(=O)(NCc1ccco1)c1ccc2ccccc2c1,0.5,95.2*,·,2.2,-0.2
